# Source: PubChem BioAssay (Broad Institute)
# SIRT5 inh: SIRT5 desuccinylase inhibitors, primary screen, biochemical, fluorescence imaging, single point, set 5. NAD-dependent protein deacylase sirtuin-5, mitochondrial (Homo sapiens), Q9NXA8. Purified SirT5, succinyl-peptide AMC, trypsin-coupled fluorescence. inhibition, % at 15 µM. 1.1% of 330,000 active; in the data active means inhibition above about 15%
# Target sequence (Q9NXA8 whole entry, looked up): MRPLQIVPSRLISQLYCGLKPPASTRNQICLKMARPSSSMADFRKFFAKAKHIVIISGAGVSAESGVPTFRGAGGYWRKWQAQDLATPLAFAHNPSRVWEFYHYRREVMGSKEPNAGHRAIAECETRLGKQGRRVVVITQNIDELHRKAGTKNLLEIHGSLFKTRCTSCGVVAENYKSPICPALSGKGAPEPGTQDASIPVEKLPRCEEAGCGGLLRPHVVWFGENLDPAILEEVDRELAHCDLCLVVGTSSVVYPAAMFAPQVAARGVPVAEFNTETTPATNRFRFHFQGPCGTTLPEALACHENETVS
# S100A4 MyoIIA: inhibitors of S100A4-myosin IIA peptide binding, primary screen, biochemical, fluorescence polarization, TAMRA-MyoIIA peptide | AID 652163, 2013 | Protein S100-A4 (Homo sapiens), P26447 | 0.14% of 360,000 active | inhibition, % at 10.7 µM;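 active means mean inhibition of at least 70% across replicates, with every replicate also reaching that level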
# Target sequence (P26447 whole entry, looked up): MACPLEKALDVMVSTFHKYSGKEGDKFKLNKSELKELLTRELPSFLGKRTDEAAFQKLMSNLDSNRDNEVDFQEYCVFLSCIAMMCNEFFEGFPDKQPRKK
#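 Compound dosing: one dose per compound; test system: human S100A4 monomer with TAMRA-labelled myosin IIA peptide; probe or stimulus: TAMRA-labelled myosin IIA heavy-chain peptide probe, 5 nM; medium: HEPES buffer with Ca2+, pH 7.2; schedule: 5 min incubation before reading; benchmarks: neutral control DMSO, positive control TFP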
# miR-122 sensor: miR-122 Renilla sensor signal increase in Huh7, primary screen, miR-122 inhibitor project, cell-based, single point, plate reader; 0.3% of 340,000 active; Huh7 miR-122 Renilla luciferase sensor, 48 h; neutral wells = 0, positive control = 100; activation (reporter increase), % at 12.5 µM;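 active means mean replicate activation score at least 90 and every replicate individually at or above 90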;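 further: higher luciferase means less miR-122 activity so hits act as miR-122 inhibitors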
# E-sel inducer: E-selectin induction in HUVECs, primary screen, imaging, HUVEC, immunofluorescence imaging, single point; P16581; normalized: neutral wells 0, TNF-alpha wells 100; activation, % at 7.58 µM; 0.37% of 260,000 active; AID 686992, 2013;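 active means mean E-selectin-positive cell signal at least 10% of the positive control, reached in at least 60% of replicates, without over 20% cell loss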
#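 System: HUVEC / Compound: single concentration / Signal: immunofluorescence imaging / Read-out: percent E-selectin-positive cells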
# FGF22 binding: binders of human FGF22 protein, primary screen, FGF22 synaptogenesis inhibitor project, biophysical, thermal shift, single point; recombinant FGF22 thermal shift, SYPRO orange fluorescence; percent of sucrose octasulfate shift, DMSO zero; activity (Tm shift, normalised), % at 9.99 µM; 1.5% of 340,000 active;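 active means mean Tm shift, scaled 0 neutral to 100 positive control, at about 1.3% or above, every replicate too, limit read from the data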
# Target sequence (Q9HCT0 whole entry, looked up): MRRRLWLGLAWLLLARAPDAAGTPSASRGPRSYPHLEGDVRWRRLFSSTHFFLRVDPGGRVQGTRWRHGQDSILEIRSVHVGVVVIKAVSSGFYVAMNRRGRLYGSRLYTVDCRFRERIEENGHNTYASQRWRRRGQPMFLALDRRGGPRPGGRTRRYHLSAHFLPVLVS
# An asterisk follows results filed as active; ? = inconclusive; . = not tested or not shown; [ ] = dose if it differs, or a comment. Hits are enriched below; roughly 2.5% of the tested compounds scored in any of these assays.
SMILES,SIRT5 inh,S100A4 MyoIIA,miR-122 sensor,E-sel inducer,FGF22 binding
C[C@@H]1CCCCO[C@@H](CN(C)Cc2ccccc2)[C@@H](C)CN([C@@H](C)CO)C(=O)c2cc(NS(=O)(=O)c3ccc(Cl)cc3)ccc2O1,17.9*,-10.4,-7.2[16.7 µM],.,.
O=S(=O)(c1ccccc1)N1C[C@H]2[C@@H](c3ccccc31)[C@@H](CO)N2Cc1ccc2c(c1)OCO2,3.1,3.7,140.0*[16.7 µM],0.0,0.2
O=C(C[C@@H]1C=C[C@@H](NC(=O)CN2CCOCC2)[C@H](CO)O1)NC1CCCCC1,25.8*,3.8,.,0.3,0.2
O=C(Cn1cnc2ccccc21)N/N=C/c1ccccc1,2.4,2.4,.,-0.7,43.5*
CCC(=O)Nc1ccc2c(c1)OC[C@@H](C)N(C(=O)Cc1cccnc1)C[C@@H](C)[C@@H](OC)CN(C)C2=O,-2.1,15.3,.,-0.2,0.0
O=C(O)CCC(=O)Nc1ccccc1C(=O)Nc1ccccc1,.,.,114.6*,.,.
CC(C)CC#Cc1ccc2c(c1)O[C@@H](CN(C)S(=O)(=O)c1cccc(F)c1)[C@H](C)CN([C@H](C)CO)S2(=O)=O,19.4*,-8.6,-6.2[16.7 µM],-0.5,0.2
COc1ccc(OC)c(S(=O)(=O)N2CCNCC2)c1,-3.0,0.9,171.6*,-0.3,0.3
C[C@H]1CN([C@@H](C)CO)C(=O)c2cc(NS(=O)(=O)c3cn(C)cn3)ccc2O[C@H]1CN(C)Cc1ccc(Oc2ccccc2)cc1,-3.6,17.2,-1.0[16.7 µM],2.1,-0.3
CCC(=O)Nc1ccc2c(c1)C(=O)N(C)C[C@@H](OC)[C@H](C)CN(C(=O)COC)[C@H](C)CO2,.,-15.8,.,-0.1,-0.1
Cc1ccc(S(=O)(=O)Nc2ccc3c(c2)C(=O)N([C@H](C)CO)C[C@@H](C)[C@@H](CN(C)S(=O)(=O)c2ccc(Cl)cc2)OCCCC[C@H](C)O3)cc1,.,.,-4.1[16.7 µM],0.1,-0.3
CC(C)NC(=O)N(C)C[C@H]1Oc2ccc(NC(=O)C3CCCCC3)cc2CC(=O)N([C@H](C)CO)C[C@@H]1C,3.3,-2.9,6.5[16.7 µM],-0.1,0.5
CCOc1ccc(S(=O)(=O)N2CCCCC2)cc1NC(=O)C1CCCC1,.,-1.5,-20.2,0.0,43.5*
Cc1ccc(S(=O)(=O)N(C)C[C@H]2Oc3cc(-c4cccc(F)c4)ccc3S(=O)(=O)N([C@@H](C)CO)C[C@@H]2C)cc1,?,5.0,11.2[16.7 µM],24.2,0.0
O=C(O)C1CCCN1C(=O)C12CC3CC(CC(C3)C1)C2 (stereo not given),0.3,-1.9,.,.,0.0
COc1ccc(CC2(CO)CCN(Cc3cnc(-c4ccccc4C)nc3)CC2)cc1,-5.3,0.1,0.6,-0.3,44.1*
Cc1ccc(OCCC(=O)Nc2ccc(S(=O)(=O)N3CCCC3)cc2)cc1,0.3,-2.8,17.9,.,-0.2
Cc1nn(CC(=O)Nc2nccs2)c(C)c1[N+](=O)[O-],-2.6,-0.7,.,0.6,-0.1
C/C=C/c1ccc([C@H]2[C@@H](CNC(C)=O)N(C(=O)Cc3cccnc3)[C@H]2CO)cc1,.,.,-21.4[16.7 µM],0.1,.
C/C=C/c1ccccc1[C@H]1[C@@H](CO)N(C(=O)Nc2ccccc2F)[C@H]1C#N,-0.4,-11.0,.,-0.1,.
O=C(C1CCCCC1)N1C[C@H]2[C@@H](c3ccccc31)[C@H](CO)N2C(=O)Cc1ccccn1,15.7*,-2.1,7.1[16.7 µM],-0.2,-0.4
Cc1ccccc1CSCC(=O)NCCSc1ccccn1,-2.3,1.7,.,.,44.0*
Cc1cccc(S(=O)(=O)N2C[C@@H]3[C@H](c4ccccc42)[C@@H](CO)N3CC2CCCC2)c1,14.6,7.3,12.2[16.7 µM],0.0,-4.2
CCCN1[C@H](C(=O)NC2CCCC2)[C@@H](CO)[C@@H]2Cn3c(ccc(-c4cccnc4)c3=O)[C@@H]21,0.4,1.4,.,-0.4,.
O=c1oc2ccccc2c(Nc2cc3ccccc3cc2O)c1[N+](=O)[O-],5.8,0.7,27.5,.,0.2
SMILES,SIRT5 inh,S100A4 MyoIIA,miR-122 sensor,E-sel inducer,FGF22 binding
C[C@@H]1CCCCO[C@H](CN(C)S(=O)(=O)c2ccc(Cl)cc2)[C@H](C)CN([C@H](C)CO)C(=O)c2cc(NS(=O)(=O)c3ccc(F)cc3)ccc2O1,20.3*,1.6,-7.7[16.7 µM],.,0.1
C[C@@H]1CN([C@H](C)CO)C(=O)Cc2cc(NC(=O)Nc3ccc(C(F)(F)F)cc3)ccc2O[C@@H]1CN(C)C(=O)Nc1cccc2ccccc12,-2.7,-3.1,112.2*[16.7 µM],-12.7,0.3
COc1ccc2c3c([nH]c2c1)[C@@H](CO)N(Cc1ccccc1F)CC31CCN(C(=O)C2CCCC2)CC1,3.4,-9.3,.,-0.6,0.2
Cc1ccc(-c2c(C)n([O-])c3c([n+]2=O)CCCC3)cc1,1.5,-2.8,.,.,-0.1
COc1ccc(S(=O)(=O)N(C)CC(=O)N2CCOCC2)cc1,.,-0.3,-4.3,.,.
CCC1(c2ccc(F)cc2)NC(=O)N(CC(=O)Nc2ccc(-c3nc4ccc(C)cc4s3)cc2)C1=O (stereo not given),.,.,271.3*,9.4,.
CC(C)CC#Cc1ccc2c(c1)O[C@@H](CN(C)S(=O)(=O)c1cccc(F)c1)[C@@H](C)CN([C@@H](C)CO)S2(=O)=O,19.6*,-2.3,-12.2[16.7 µM],.,0.1
C[C@H]1CCCCO[C@@H](CN(C)C(=O)Nc2ccc(F)cc2)[C@@H](C)CN([C@@H](C)CO)C(=O)c2cc(NC(=O)Nc3ccc(C(F)(F)F)cc3)ccc2O1,-1.4,8.5,-1.7[16.7 µM],0.0,0.3
C[C@@H]1CN([C@H](C)CO)C(=O)c2cccc(NS(C)(=O)=O)c2O[C@@H]1CN(C)CC1CCCCC1,18.1*,5.7,6.1[16.7 µM],-0.2,-0.1
COc1ccc(-c2nc3cc(C)c(Br)c(C)n3c2CC(C)(C)C)cc1OC,-4.2,-2.6,2.1,177.4*,-0.3
O=S(=O)(c1ccc(Cl)c(NC(=S)Nc2cccc(O)c2)c1)N1CCOCC1,-3.3,-1.8,13.3,.,1.7*
COC(=O)/C(=C\Nc1ccc(Oc2ccccc2OC(C)C)nc1)NC(=O)c1ccccc1,-2.6,-4.6,.,.,-0.2
CCCNC(=O)[C@@H]1N[C@@H]2c3ccc(C4=CCCC4)c(=O)n3C[C@@H]2[C@H]1CO,3.6,0.9,-1.0[16.7 µM],-0.1,-0.1
C[C@@H]1CCCCO[C@H](CN(C)C(=O)CCCN(C)C)[C@H](C)CN([C@@H](C)CO)C(=O)c2cc(NS(=O)(=O)c3cccs3)ccc2O1,-1.9,-0.5,6.8[16.7 µM],0.3,.
